Legend:
[1] = target: T1, 5-hydroxytryptamine receptor 2C (Rattus norvegicus) (UniProt P08909); test: Binding affinity towards rat 5-hydroxytryptamine 1C receptor using [3H]mesulergine as radioligand expressed in 293 cells; assay type: cell-based; details: HEK293
T1 sequence (whole entry): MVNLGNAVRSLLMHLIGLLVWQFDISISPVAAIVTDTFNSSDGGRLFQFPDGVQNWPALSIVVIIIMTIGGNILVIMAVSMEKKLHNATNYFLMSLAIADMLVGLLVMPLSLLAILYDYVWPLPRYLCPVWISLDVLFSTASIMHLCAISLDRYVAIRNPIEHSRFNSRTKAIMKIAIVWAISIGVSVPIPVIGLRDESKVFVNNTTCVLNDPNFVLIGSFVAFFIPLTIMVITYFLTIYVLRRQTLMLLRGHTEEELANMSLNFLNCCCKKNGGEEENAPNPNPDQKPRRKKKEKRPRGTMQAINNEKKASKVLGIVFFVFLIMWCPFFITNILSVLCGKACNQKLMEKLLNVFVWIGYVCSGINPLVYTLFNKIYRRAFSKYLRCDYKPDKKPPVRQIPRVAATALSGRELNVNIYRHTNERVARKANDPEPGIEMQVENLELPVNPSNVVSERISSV
Procedure, shortened: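 Cloned rat 5-HT1C receptor expressed in 293 cells, labelled with [3H]mesulergine. Values are means ± SEM of n = 3 determinations.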

[2] = Selectivity ratio is Ki value of 5-HT2 receptor to that of 5-HT1c receptor
Procedure, shortened: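 Ratio of Ki at 5-HT2 ([3H]ketanserin, rat frontal cortex) to Ki at 5-HT1C ([3H]mesulergine, rat clone in 293 cells). Each Ki is a mean of n = 3 determinations.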

Cn1ccc2cccc(NC(=O)Nc3ccccc3)c21
pK1 [1]: < 5.3

Cn1ccc2c(NC(=O)Nc3ccncc3)cccc21
pK1 [1]: 7.18 | Selectivity [2]: 45

Cn1ccc2c(NC(=O)Nc3ccccn3)cccc21
pK1 [1]: 6.49 | Selectivity [2]: > 19
